What all share (type): functional
The test system of assay [1] is Haemophilus influenzae. Nature of the assay: Antibacterial activity against Haemophilus influenzae ATCC 49247 after 24 hrs at 37 degC by CLSI protocol based microdilution method. The following applies: ATCC 49247, 24 h. In a few lines: (§1)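 Macrolide-susceptible strains, broth microdilution MIC per CLSI. Media: Mueller–Hinton broth (MHB) for S. aureus and M. catarrhalis, MHB plus 5% horse serum for streptococci, Haemophilus test medium for H. influenzae. Compounds dissolved in DMF (5 mg/mL stock) and serially twofold diluted in medium over 64 to 0.125 µg/mL. MIC read after 24 h incubation at 37 °C.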
A general note: Dilution methods test growth across graded concentrations, often in twofold steps.

The test system of assay [2] is Moraxella catarrhalis. Briefly: Antibacterial activity against Moraxella catarrhalis ATCC 23246 after 24 hrs at 37 degC by CLSI protocol based microdilution method. To be noted: ATCC 23246, 24 h. In a few lines: as §1
For assay [3], the system named is Staphylococcus aureus. Nature of the assay: Antibacterial activity against Staphylococcus aureus ATCC 13709 after 24 hrs at 37 degC by CLSI protocol based microdilution method. To be noted: ATCC 13709, 24 h. In a few lines:
as §1

Assay [4] concerns Streptococcus pyogenes. Nature of the assay: Antibacterial activity against Streptococcus pyogenes ATCC 700294 after 24 hrs at 37 degC by CLSI protocol based microdilution method. To be noted: ATCC 700294, 24 h. In a few lines:
as §1

Assay [5] deals with Streptococcus pneumoniae. Briefly: Antibacterial activity against Streptococcus pneumoniae ATCC […] after 24 hrs at 37 degC by CLSI protocol based microdilution method. In a few lines: as §1

Consider 15 molecules from ChEMBL document CHEMBL2021818, “Novel desosamine-modified 14- and 15-membered macrolides without antibacterial activity” (2012).

≈ marks a conversion by molar mass, not a printed value.

Take `CC[C@H]1OC(=O)[C@H](C)[C@@H](O[C@H]2C[C@@](C)(OC)[C@@H](O)[C@H](C)O2)[C@H](C)[C@@H](O[C@@H]2O[C@H](C)C[C@H](NC)[C@H]2O)[C@](C)(OC)C[C@@H](C)C(=O)N[C@H](C)[C@@H](O)[C@]1(C)O`: the MIC in assay [1] is over 64 µg/mL; in assay [2], 16 µg/mL (≈ 21.4 µM); in assay [3] it was over 64 µg/mL; in assay [4], 64 µg/mL (≈ 85.5 µM); in assay [5], 32 µg/mL (≈ 42.7 µM).
Regarding `CC[C@H]1OC(=O)[C@H](C)[C@@H](O[C@H]2C[C@@](C)(OC)[C@@H](O)[C@H](C)O2)[C@H](C)[C@@H](O[C@@H]2O[C@H](C)C[C@H](NC)[C@H]2O)[C@](C)(OC)C[C@@H](C)C(=O)[C@H](C)[C@@H](O)[C@]1(C)O`, the MIC in assay [1] is over 64 µg/mL; in assay [2] it was 2 µg/mL (≈ 2.73 µM); in assay [3], 4 µg/mL (≈ 5.45 µM); in assay [4] it was under 0.25 µg/mL; in assay [5], under 0.25 µg/mL.
In the case of `CC[C@H]1OC(=O)[C@H](C)[C@@H](O[C@H]2C[C@@](C)(OC)[C@@H](O)[C@H](C)O2)[C@H](C)[C@@H](O[C@@H]2O[C@H](C)C[C@H](NC)[C@H]2O)[C@](C)(O)C[C@@H](C)CN(C)[C@H](C)[C@@H](O)[C@]1(C)O`, the MIC was over 64 µg/mL in assay [1]; 2 µg/mL (≈ 2.72 µM) in assay [2]; 16 µg/mL (≈ 21.8 µM) in assay [3]; 2 µg/mL (≈ 2.72 µM) in assay [4]; 2 µg/mL (≈ 2.72 µM) in assay [5].
Take `CC[C@H]1OC(=O)[C@H](C)[C@@H](O[C@H]2C[C@@](C)(OC)[C@@H](O)[C@H](C)O2)[C@H](C)[C@@H](O[C@@H]2O[C@H](C)C[C@H](N)[C@H]2O)[C@](C)(OC)C[C@@H](C)C(=O)N[C@H](C)[C@@H](O)[C@]1(C)O`: the MIC in assay [1], in assay [2], in assay [3], in assay [4] and in assay [5] was over 64 µg/mL in each case.
In the case of `CC[C@H]1OC(=O)[C@H](C)[C@@H](O[C@H]2C[C@@](C)(OC)[C@@H](O)[C@H](C)O2)[C@H](C)[C@@H](O[C@@H]2O[C@H](C)C[C@H](N)[C@H]2O)[C@](C)(OC)C[C@@H](C)C(=O)[C@H](C)[C@@H](O)[C@]1(C)O`, the MIC in assay [1] was over 64 µg/mL; in assay [2], 16 µg/mL (≈ 22.2 µM); in assay [3] it was over 64 µg/mL; in assay [4] it was 2 µg/mL (≈ 2.78 µM); in assay [5], 2 µg/mL (≈ 2.78 µM).
For the molecule `CC[C@H]1OC(=O)[C@H](C)[C@@H](O[C@H]2C[C@@](C)(OC)[C@@H](O)[C@H](C)O2)[C@H](C)[C@@H](O[C@@H]2O[C@H](C)C[C@H](N)[C@H]2O)[C@](C)(O)C[C@@H](C)CN(C)[C@H](C)[C@@H](O)[C@]1(C)O`, the MIC is 64 µg/mL (≈ 88.8 µM) in assay [1]; 8 µg/mL (≈ 11.1 µM) in assay [2]; over 64 µg/mL in assay [3]; 32 µg/mL (≈ 44.4 µM) in assay [4]; 4 µg/mL (≈ 5.55 µM) in assay [5].
Take `CC[C@H]1OC(=O)[C@H](C)[C@@H](O[C@H]2C[C@@](C)(OC)[C@@H](O)[C@H](C)O2)[C@H](C)[C@@H](O[C@@H]2O[C@H](C)C[C@@H]3NC(=O)O[C@@H]23)[C@](C)(OC)C[C@@H](C)C(=O)N[C@H](C)[C@@H](O)[C@]1(C)O`: the MIC in assay [1], in assay [2], in assay [3], in assay [4] and in assay [5] was over 64 µg/mL in each case.
For the molecule `CC[C@H]1OC(=O)[C@H](C)[C@@H](O[C@H]2C[C@@](C)(OC)[C@@H](O)[C@H](C)O2)[C@H](C)[C@@H](O[C@@H]2O[C@H](C)C[C@@H]3NC(=O)O[C@@H]23)[C@](C)(OC)C[C@@H](C)C(=O)[C@H](C)[C@@H](O)[C@]1(C)O`, the MIC in assay [1], in assay [2], in assay [3], in assay [4] and in assay [5] was over 64 µg/mL each time.
`CC[C@H]1OC(=O)[C@H](C)[C@@H](O[C@H]2C[C@@](C)(OC)[C@@H](O)[C@H](C)O2)[C@H](C)[C@@H](O[C@@H]2O[C@H](C)C[C@@H]3NC(=O)O[C@@H]23)[C@](C)(O)C[C@@H](C)CN(C)[C@H](C)[C@@H](O)[C@]1(C)O`: the MIC in assay [1], in assay [2], in assay [3], in assay [4] and in assay [5] was over 64 µg/mL throughout.
For the molecule `CC[C@H]1OC(=O)[C@H](C)[C@@H](O[C@H]2C[C@@](C)(OC)[C@@H](O)[C@H](C)O2)[C@H](C)[C@@H](O[C@@H]2O[C@H](C)C[C@H]3[C@H]2OC(=O)N3C)[C@](C)(OC)C[C@@H](C)C(=O)N[C@H](C)[C@@H](O)[C@]1(C)O`, the MIC in assay [1], in assay [2], in assay [3], in assay [4] and in assay [5] was over 64 µg/mL throughout.
Consider `CC[C@H]1OC(=O)[C@H](C)[C@@H](O[C@H]2C[C@@](C)(OC)[C@@H](O)[C@H](C)O2)[C@H](C)[C@@H](O[C@@H]2O[C@H](C)C[C@H]3[C@H]2OC(=O)N3C)[C@](C)(OC)C[C@@H](C)C(=O)[C@H](C)[C@@H](O)[C@]1(C)O`, for which the MIC in assay [1], in assay [2], in assay [3], in assay [4] and in assay [5] was over 64 µg/mL each time.
Consider `CC[C@H]1OC(=O)[C@H](C)[C@@H](O[C@H]2C[C@@](C)(OC)[C@@H](O)[C@H](C)O2)[C@H](C)[C@@H](O[C@@H]2O[C@H](C)C[C@H]3[C@H]2OC(=O)N3C)[C@](C)(O)C[C@@H](C)CN(C)[C@H](C)[C@@H](O)[C@]1(C)O`, for which the MIC in assay [1], in assay [2], in assay [3], in assay [4] and in assay [5] was over 64 µg/mL each time.
For `CC[C@H]1OC(=O)[C@H](C)[C@@H](O[C@H]2C[C@@](C)(OC)[C@@H](O)[C@H](C)O2)[C@H](C)[C@@H](O[C@@H]2O[C@H](C)C[C@H]3[C@H]2OC(=O)N3CC)[C@](C)(OC)C[C@@H](C)C(=O)N[C@H](C)[C@@H](O)[C@]1(C)O`, the MIC in assay [1], in assay [2], in assay [3], in assay [4] and in assay [5] was over 64 µg/mL throughout.
As for `CCCN1C(=O)O[C@H]2[C@H](O[C@@H]3[C@@H](C)[C@H](O[C@H]4C[C@@](C)(OC)[C@@H](O)[C@H](C)O4)[C@@H](C)C(=O)O[C@H](CC)[C@@](C)(O)[C@H](O)[C@@H](C)NC(=O)[C@H](C)C[C@@]3(C)OC)O[C@H](C)C[C@@H]21`, the MIC in assay [1], in assay [2], in assay [3], in assay [4] and in assay [5] was over 64 µg/mL each time.
For the molecule `CC[C@H]1OC(=O)[C@H](C)[C@@H](O[C@H]2C[C@@](C)(OC)[C@@H](O)[C@H](C)O2)[C@H](C)[C@@H](O[C@@H]2O[C@H](C)C[C@H](N(C)C)[C@H]2O)[C@](C)(OC)C[C@@H](C)C(=O)N[C@H](C)[C@@H](O)[C@]1(C)O`, the MIC in assay [1] turned out to be 16 µg/mL (≈ 21 µM); in assay [2], 0.5 µg/mL (≈ 0.655 µM); in assay [3], 32 µg/mL (≈ 41.9 µM); in assay [4], 4 µg/mL (≈ 5.24 µM); in assay [5], 1 µg/mL (≈ 1.31 µM).
